What all share (format): functional, cell-based
One assay relates to MCF7. The assay is described as follows: Cytotoxicity against human MCF7 cells assessed as reduction in cell viability at 100 uM after 24 hrs by MTT assay. In outline: (§1)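 Human cancer lines grown in DMEM or RPMI-1640 with 10% FBS plus penicillin–streptomycin, 5% CO2, 37 °C. MTT read-out, viable-cell percentage measured at 490 nm. Doxorubicin hydrochloride as positive control.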

For another assay, the system named is HeLa. Put plainly: Cytotoxicity against human HeLa cells assessed as reduction in cell viability at 100 uM after 24 hrs by MTT assay. Summed up: as §1
On the technique in general: Tetrazolium assays rely on reduction of a dye to a coloured formazan, in cell work by metabolically active cells.

The next assay deals with HT-29. The assay is described as follows: Cytotoxicity against human HT-29 cells assessed as reduction in cell viability at 100 uM after 24 hrs by MTT assay. In outline: as §1
The subject of another assay is HepG2. Put plainly: Cytotoxicity against human HepG2 cells assessed as reduction in cell viability at 100 uM after 24 hrs by MTT assay. In outline:
as §1

For the next assay, the system named is Murine T-cell line. Put plainly: Immunosuppressive activity in C57BL/6 mouse T cells assessed as inhibition of ConA-induced cell proliferation by MTT assay. The settings on record: C57BL/6, T-cell. Summed up:
(§2)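 Splenocytes from male C57BL/6 mice (6–8 weeks), red cells lysed, in RPMI 1640 with 10% FBS. 5 × 10^5 cells per well, 5% CO2, 37 °C, 24 h. Stimulated with ConA 5 μg/mL (T cells) or LPS 10 μg/mL (B cells). MTT added for 4 h, pellet dissolved in DMSO, read at 490 nm. CsA and MMF as positive controls.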

The test system of a further assay is B-cell line. Put plainly: Immunosuppressive activity in C57BL/6 mouse B cells assessed as inhibition of LPS-induced cell proliferation by MTT assay. The settings on record: C57BL/6, B-cell. In outline: as §2

Activity and IC50 data for 16 compounds are collected here from ChEMBL document CHEMBL4196132, “Alkaloids with Immunosuppressive Activity from the Bark of Pausinystalia yohimbe” (J Nat Prod, 2018).

Activity calls are given as the source filed them. The calls are words filed in the database; no cut-off is given here.

For the compound `CC[C@@H]1CN2CC[C@]3(C(=O)Nc4ccccc43)[C@@H]2C[C@@H]1/C(=C\OC)C(=O)OC`, the outcome in the assay on MCF7, with HeLa, with HT-29 and in the assay with HepG2 was inactive.
Regarding `C=C[C@H]1C[N@+]2([O-])CCc3c([nH]c4ccccc34)[C@@H]2C[C@@H]1/C(=C\OC)C(=O)OC`, the result with MCF7, with HeLa, with HT-29 and in the assay with HepG2 was inactive.
Turning to `CC[C@@H]1C[N@@+]2([O-])CCc3c([nH]c4ccccc34)[C@@H]2C[C@@H]1/C(=C\OC)C(=O)OC`, the result with MCF7, in the assay with HeLa, in the assay on HT-29 and in the assay on HepG2 was inactive.
With `CC[C@@H]1CN2CCc3c([nH]c4ccccc34)[C@@H]2C[C@@H]1/C(=C\OC)C(=O)OC`, the outcome with MCF7, in the assay on HeLa, with HT-29 and in the assay on HepG2 was inactive.
As for `C=C[C@H]1C[N@@+]2([O-])CCc3c([nH]c4ccccc34)[C@@H]2C[C@@H]1/C(=C\OC)C(=O)OC`, the outcome in the assay with MCF7, in the assay with HeLa, in the assay with HT-29 and in the assay on HepG2 was inactive.
Take `CC[C@@H]1C[N@+]2([O-])CCc3c([nH]c4ccccc34)[C@@H]2C[C@@H]1/C(=C\OC)C(=O)OC`: the result in the assay with MCF7, with HeLa, in the assay with HT-29 and with HepG2 was inactive.
For the compound `C=C[C@@H]1CN2CC[C@@]3(C(=O)Nc4ccccc43)[C@@H]2C[C@@H]1/C(=C\OC)C(=O)OC`, the outcome in the assay on MCF7, in the assay with HeLa, in the assay with HT-29 and with HepG2 was inactive.
For the compound `CC[C@H]1CN2CCc3c([nH]c4ccccc34)[C@@H]2C[C@@H]1/C(=C\OC)C(=O)OC` (stereo in doubt; 14), the outcome in the assay on MCF7, in the assay on HeLa, with HT-29 and in the assay with HepG2 was inactive.
For the compound `CC[C@@H]1CN2C=Cc3c([nH]c4ccccc34)C2=C2OC(=O)C(C=O)=C21`, the outcome with MCF7, in the assay on HeLa, in the assay on HT-29 and in the assay with HepG2 was inactive.
Turning to `CC[C@@H]1CN2CCc3c([nH]c4ccccc34)C2=C2OC(=O)C(C(=O)OC)=C21`, the outcome in the assay on MCF7, with HeLa, in the assay with HT-29 and with HepG2 was inactive.
As to `CC[C@H]1C[N@@+]2([O-])CCc3c([nH]c4ccccc34)[C@@H]2C[C@@H]1/C(=C\OC)C(=O)OC`, the result in the assay on MCF7, with HeLa, with HT-29 and with HepG2 was inactive.
As to `C=C[C@H]1CN2CC[C@]3(C(=O)Nc4ccccc43)[C@@H]2C[C@@H]1/C(=C\OC)C(=O)OC`, the result in the assay with MCF7, in the assay with HeLa, with HT-29 and with HepG2 was inactive.
Consider `CC[C@@H]1CN2CC[C@@]3(C(=O)Nc4ccccc43)[C@@H]2C[C@@H]1/C(=C\OC)C(=O)OC`, for which the outcome in the assay on MCF7, in the assay with HeLa, with HT-29 and in the assay on HepG2 was inactive.
`COC(=O)[C@H]1[C@H]2C[C@H]3c4[nH]c5ccccc5c4CCN3C[C@@H]2CC[C@@H]1O` [CORYNANTHEINE]: the outcome with MCF7, in the assay on HeLa, with HT-29 and with HepG2 was inactive. For the same compound, the IC50 in the assay with Murine T-cell line amounted to 27.6 µM; in the assay on B-cell line, 40.5 µM.
As to `CC[C@H]1CN2CCc3c([nH]c4ccccc34)[C@@H]2C[C@@H]1/C(=C\OC)C(=O)OC` (stereo in doubt; 13), the outcome in the assay with MCF7, with HeLa, in the assay on HT-29 and in the assay on HepG2 was inactive.
Consider `C=C[C@H]1CN2CCc3c([nH]c4ccccc34)[C@@H]2C[C@@H]1/C(=C\OC)C(=O)OC`, for which the outcome in the assay with MCF7, in the assay with HeLa, in the assay on HT-29 and in the assay on HepG2 was inactive. Further, the IC50 came out at 16.8 µM in the assay with Murine T-cell line and 13.5 µM in the assay with B-cell line.

By IC50 is commonly meant the concentration that gives 50% inhibition.
